RORa inhibitor: inhibitors of human nuclear receptor RORA. 65,000 compounds, 0.43% hits. CHO-K1 Gal4-RORA LBD luciferase reporter, luminescence. AID 561. inhibition, % at 10 µM. P35398;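 active means inhibition above the mean of all tested compounds plus 3 SD, cut at about 52% in these data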
Target sequence (P35398 whole entry, looked up, the tested form may be a part): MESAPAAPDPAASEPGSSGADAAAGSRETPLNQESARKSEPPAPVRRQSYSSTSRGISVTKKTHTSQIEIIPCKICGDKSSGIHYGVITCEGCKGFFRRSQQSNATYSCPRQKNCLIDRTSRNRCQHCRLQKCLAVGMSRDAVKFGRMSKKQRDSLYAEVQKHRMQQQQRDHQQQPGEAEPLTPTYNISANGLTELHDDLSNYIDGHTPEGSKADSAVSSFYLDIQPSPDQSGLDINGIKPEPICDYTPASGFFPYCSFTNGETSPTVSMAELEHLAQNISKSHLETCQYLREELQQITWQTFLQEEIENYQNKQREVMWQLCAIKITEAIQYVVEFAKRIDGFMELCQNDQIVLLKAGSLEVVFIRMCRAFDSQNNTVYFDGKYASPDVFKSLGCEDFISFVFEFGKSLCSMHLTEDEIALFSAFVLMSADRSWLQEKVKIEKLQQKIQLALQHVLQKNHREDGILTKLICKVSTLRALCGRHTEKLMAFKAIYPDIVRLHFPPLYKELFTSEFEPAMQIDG
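Test system – CHO-K1 Gal4-RORA LBD luciferase reporter cells · Schedule – 20 h at 37 °C · Signal – luminescence from basal luciferase reporter expression · Measure – percent inhibition of basal reporter luminescence, control-normalized · Control set – -RORA mock-transfected DMSO wells 100%, +RORA DMSO wells 0%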
Numbers stand for hits; n = inactive. This is one part of a sample in which hits are shown more often than they occur.

SMILES	RORa inhibitor
CN1CCN(S(=O)(=O)c2ccc(Br)s2)CC1	n
CC(=O)N1CCN(c2ccc(Nc3nc(C)nc4c3oc3ccccc34)cc2)CC1	n
CC(NC(=O)COc1cc(=O)n(C)c2ccccc12)c1ccc2c(c1)OCCO2 (stereo unspecified)	n
c1ccc(-c2cn3c4c(sc3n2)CCCC4)cc1	73.8
COc1ccc(-n2c(C)nc3c(cnn3-c3ccc(C)c(C)c3)c2=O)cc1	n
COC(=O)c1ccc(S(=O)(=O)N(Cc2cc3cc4c(cc3[nH]c2=O)OCO4)C2CCCCC2)cc1	n
Clc1ccc(C2=Nn3c(nnc3-c3n[nH]c4c3CCC4)SC2)cc1	n
CCN1CCN(Cc2ccc(NC(=O)Nc3ccccc3OC)cc2)CC1	n
CC1CCCCC1NS(=O)(=O)c1ccc(S(=O)(=O)NCc2ccncc2)cc1 (stereo unspecified)	69
O=C(c1ccc2c(c1)OCO2)N1CCc2ccccc2C1	n
Cc1cc(C)c(C)c(S(=O)(=O)NCc2cccnc2)c1C	n
CC(=O)Nc1c(C(=O)N2CCN(c3ncccn3)CC2)cnn1-c1ccccc1Cl	n
O=C(O)c1ccccc1C(=O)Nc1ccccn1	n
Cc1cc(C)n(-c2ccc(C(=O)Nc3ccc4c(c3)OCCO4)cc2)n1	n
COc1ccc(S(=O)(=O)N(CC(=O)N2CCN(C)CC2)c2ccc(C)cc2)cc1OC	n
COc1ccccc1N1CCN(c2cc(=O)n(-c3ccccc3Cl)c(=O)[nH]2)CC1	n
Cc1cc(-c2nnco2)c(C)n1-c1ccccc1	n
CN1CCN(c2ncnc3c2cnn3-c2ccc(Cl)cc2)CC1	n
O=C(OCCCN1CCCC1)C1(c2ccccc2)CCCC1	n
Cc1ccc(NC(=O)Cc2nn(C)c(=O)c3ccccc23)cc1F	76.0
Clc1ccc(OCc2nc(-c3ccncc3)no2)c(Br)c1	n
CCOc1ccc(-c2cc(CCCC(=O)NCCc3ccc(OC)c(OC)c3OC)no2)cc1	57
COc1cccc(NC(=O)c2nnn(Cc3ccc(Br)cc3F)c2N)c1	n
CCCCN1c2cc(C)c(O)cc2C(C(=O)OCC)C1C (stereo unspecified)	n
COC(=O)CCC(=O)Nc1cccc(Br)c1	n
SMILES	RORa inhibitor
Cc1ccc(OCC(=O)N2CCC(N3CCCCCC3)CC2)cc1	n
O=c1cc(N2CCN(c3cccc(Cl)c3)CC2)[nH]c(=O)n1C1CCCCC1	65.1
CCCCc1nc2n[nH]c(N)c2c2c1CCCC2	n
Cc1c(C(=O)NCC(C)C)sc2nc(-c3ccc(F)cc3)cn12	n
COc1ccc(S(=O)(=O)N2Cc3ccccc3CC2C(=O)Nc2ccc(O)cc2)cc1OC (stereo unspecified)	n
CC(C)C1=C2CCCCC2NC(=O)N1 (stereo unspecified)	n
Cc1ccc(-c2nc3nc4ccccc4nc3n2Cc2ccco2)cc1	68
CC1CCc2nc(NC(=O)c3ccco3)sc2C1 (stereo unspecified)	62
Cc1nnc(SC(=O)N2c3ccccc3Sc3ccccc32)s1	71.3
CC1CCCCC1NC(=O)CSc1nc2ccccc2c(=O)n1Cc1ccco1 (stereo unspecified)	n
COc1ccc(CN2CCCCC2C)c(C)c1C (stereo unspecified)	n
COc1ccc(S(=O)(=O)N(CC(=O)N2CCN(C)CC2)c2ccccc2)cc1OC	n
COc1ccc(-n2ncc3c(N4CCCCC4)ncnc32)cc1	87.1
O=C(CSc1nnc(-c2ccccc2Cl)o1)N1CCCCC1	n
O=C(CCNS(=O)(=O)c1cccc2nsnc12)N1CC(=O)N(CCc2ccccc2)C(=O)C1	n
COc1cc(C(C)=O)ccc1OCC(=O)c1cc(C)n(C2CC2)c1C	n
Cc1cccc(C)c1OCc1nnc(SCC(=O)Nc2ccccc2F)o1	n
COCCCN(C(C)=O)c1nc(-c2ccc(OC)cc2)cs1	n
Cc1cc(C(=O)CSc2nc3ccccc3[nH]2)c(C)n1C	n
C=CCNc1ncnc2c1cnn2-c1cccc(C)c1	n
Cc1ccc2nc(Nc3ccc4[nH]c(=O)[nH]c4c3)c(-n3nc(C)cc3C)nc2c1	n
CN1CCN(c2cc(=O)n(C3CCCCC3)c(=O)[nH]2)CC1	n
COc1ccc(CNC(=O)CCCCCn2c(SCC#N)nc3cc4c(cc3c2=O)OCO4)cc1	n
Cc1cc(C)n2nc(SCC(=O)NCc3ccco3)nc2n1	n
CC(=O)NS(=O)(=O)c1ccc(NC(=O)CCC2CCCC2)cc1	n
SMILES	RORa inhibitor
COC(=O)c1nnn(CC(=O)Nc2cccc(Cl)c2)c1C(=O)OC	n
Cc1ccc(S(=O)(=O)NCc2ccncc2)cc1	56
Cc1ccccc1C(=O)/C=C1\NC(=O)CS1	n
c1ccc(Nc2cc(Nc3ccccc3)[nH]n2)cc1	n
O=S(=O)(NCc1ccncc1)c1ccc(Br)s1	64.8
Cc1ccc(C)c(-c2nc3cc(N)ccc3o2)c1	n
O=S(=O)(Nc1nc2ccccc2nc1NCc1ccco1)c1cccs1	n
O=C(NCCC1=CCCCC1)N[C@@H](Cc1ccccc1)C(=O)O	n
CCC1CCCCN1C(=O)COC(=O)c1ccc(S(=O)(=O)N2CCOCC2)cc1 (stereo unspecified)	n
